# SUMO1 PPI mod: modulators of human SUMO1-mediated protein-protein interactions; P63165; SUMO1 binding to a labelled peptide, TR-FRET, 1 h; inhibition, % at 20 µM; 360,000 compounds, 0.33% hits; in the data active means inhibition above about 37%
# STEP block: STEP (human) phosphatase inhibition; P54829; recombinant STEP, OMFP fluorogenic substrate, fluorescence; inhibition, % at 20 µM; 360,000 compounds, 0.25% hits;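 active means inhibition at 20 µM, scaled per plate between control wells, above about 37%, limit read from the data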;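 further: 0% = DMSO with enzyme and substrate and 100% = substrate only without enzyme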
#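 Assay system: isolated STEP enzyme / Timing: 20 min at room temperature, dark / Doses: 20 µM, 1% DMSO / Technique: fluorescence intensity, excitation 480 nm, emission 540 nm / Reagent: fluorogenic phosphatase substrate OMFP at 25 µM final / Measure: percent inhibition scaled to no-enzyme and uninhibited-enzyme controls, plate-pattern corrected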
# Scp-1 inhibitor: Scp-1 (human) phosphatase inhibition. AID 493091. 340,000 compounds, 0.88% hits. Q9GZU7. inhibition, % at 20 µM. Recombinant Scp1, phosphopeptide, malachite green phosphate absorbance;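 active means inhibition above about 50% at 20 µM, limit read from the data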;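 further: plate controls were DMSO wells with enzyme for no effect and wells lacking enzyme for full effect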
#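 assay system = SCP-1 phosphatase catalytic domain, residues 76-261 | buffer or medium = 50 mM Tris acetate pH 5.5, 0.005% Tween-20, 10 mM MgCl2 | incubation = enzyme reaction 45 min at room temperature, colour 5 min, stabilisation 30 min | signal = Phosphate-binding colour reagent, absorbance read at 630 nm | measure = % inhibition at 20 µM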
# DSG3 Ab inh: inhibitors of pemphigus antibody binding to human desmoglein-3. P32926. DSG3-coupled beads, scFv-anti-DSG3-GFP binding, flow cytometry; active compounds read low. binding (percent of control), % at 10 µM. 310,000 compounds, 0.48% hits. AID 588358;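 active means binding more than 3 SD below its plate's average and above zero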;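 further: hits lower antibody fragment binding to DSG3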
# Target sequence (P32926 whole entry, looked up, the tested form may be a part): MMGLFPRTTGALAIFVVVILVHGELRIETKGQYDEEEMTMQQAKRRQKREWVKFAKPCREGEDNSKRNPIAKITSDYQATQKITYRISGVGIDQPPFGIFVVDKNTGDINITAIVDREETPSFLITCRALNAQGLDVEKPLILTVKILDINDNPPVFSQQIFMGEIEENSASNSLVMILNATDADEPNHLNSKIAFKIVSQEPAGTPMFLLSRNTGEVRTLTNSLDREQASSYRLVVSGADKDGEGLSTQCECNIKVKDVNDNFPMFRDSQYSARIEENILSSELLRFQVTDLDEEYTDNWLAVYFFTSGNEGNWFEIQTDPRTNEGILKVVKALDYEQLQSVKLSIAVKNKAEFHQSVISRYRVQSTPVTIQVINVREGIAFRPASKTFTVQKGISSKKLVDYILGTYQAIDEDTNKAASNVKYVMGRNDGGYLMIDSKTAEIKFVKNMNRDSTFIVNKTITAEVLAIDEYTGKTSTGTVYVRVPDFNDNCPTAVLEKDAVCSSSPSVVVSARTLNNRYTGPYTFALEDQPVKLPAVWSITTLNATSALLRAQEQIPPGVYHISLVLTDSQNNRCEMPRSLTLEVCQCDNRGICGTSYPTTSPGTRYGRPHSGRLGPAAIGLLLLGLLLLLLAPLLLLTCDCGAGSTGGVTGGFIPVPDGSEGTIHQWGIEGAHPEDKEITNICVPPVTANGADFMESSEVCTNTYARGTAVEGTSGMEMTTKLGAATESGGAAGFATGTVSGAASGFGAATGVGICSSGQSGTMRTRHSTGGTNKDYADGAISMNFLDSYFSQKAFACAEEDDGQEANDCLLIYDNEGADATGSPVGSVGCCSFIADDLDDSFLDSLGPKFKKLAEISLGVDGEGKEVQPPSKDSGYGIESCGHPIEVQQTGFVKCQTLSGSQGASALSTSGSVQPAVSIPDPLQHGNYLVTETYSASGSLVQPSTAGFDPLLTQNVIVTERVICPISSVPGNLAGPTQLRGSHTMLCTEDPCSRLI
# LMPTP inh: LMPTP (human) inhibition; P24666; recombinant LMPTP-A, OMFP fluorogenic substrate, fluorescence intensity; inhibition, % at 20 µM; 360,000 compounds, 0.22% hits; AID 651560;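 active means compounds that cut the enzyme signal by at least half of the control window in the single-dose screen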;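 further: plate controls were DMSO wells with enzyme plus substrate for no effect and substrate without enzyme for full effect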
#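 Buffer or medium: Bis-Tris pH 6.0, DTT, detergent; Assay system: LMPTP-A enzyme; Quantity: 0.625 nM enzyme; Detection: endpoint fluorescence intensity; Times: 50 min dark incubation at room temperature; Controls: substrate-only low control, DMSO enzyme-plus-substrate high control; Doses: single 20 µM dose; Read-out: percent inhibition versus substrate-only and uninhibited controls; Reagent: 400 µM OMFP.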
# Numbers without * were called inactive; / = no result given. Sampled rows, rich in hits. Any-hit rate of the full collection: about 1.7%.
SMILES,SUMO1 PPI mod,STEP block,Scp-1 inhibitor,DSG3 Ab inh,LMPTP inh
Cc1ccc(C)c(S(=O)(=O)/N=C2\C=C(NS(=O)(=O)c3ccccc3)C(=O)c3ccccc32)c1,9,-2,-2,107,2
COC(=O)c1cc(CSc2nc3ccccc3c(=O)n2C)oc1C,-27,0,-4,98,4
COc1ccc(CCNC(=O)CNS(=O)(=O)c2ccc(Cl)cc2)cc1,2,-4,-11,114,-2
O=C(CCCn1c(=S)[nH]c2cc3c(cc2c1=O)OCO3)N1CCN(c2ccccc2F)CC1,1,0,-6,101,-1
CC1(C(=O)NS(=O)(=O)c2ccc(C#N)cc2)CCN1C(=O)C1(c2ccccc2)CCCC1 (stereo not given),3,0,/,/,-1
COc1ccccc1NC(=S)NN=C(C)c1ccccn1,-15,-2,1,-0.8*,0
Cc1ccccc1C(=O)O/N=C(\N)c1cccc([N+](=O)[O-])c1,-25,2,-4,102,-1
O=C(NCC(=O)N(Cc1cccs1)C(C(=O)NC1CCCC1)c1cccnc1)c1ccco1 (stereo not given),-1,-1,-6,98,0
O=C(NC(=S)Nc1ccc(S(=O)(=O)Nc2nccs2)cc1)c1ccc(Br)o1,12,0,10,98,2
CCCCN(CCCC)CCNC(=O)CN1C(=O)COc2ccc(S(=O)(=O)N3CCC(C)CC3)cc21,-1,-2,-2,/,0
O=C(CCN1C(=O)/C(=C\c2ccccc2)SC1=S)Nc1ccc(C(=O)O)cc1,-12,10,50,100,24
c1nc(SSc2ncnc3nc[nH]c23)c2[nH]cnc2n1,1,-2,27,66*,47*
O=C1COc2ccc(C(=O)COC(=O)CCCOc3ccccc3)cc2N1,-7,2,/,82*,0
O=C(CN(c1ccccc1Cl)S(=O)(=O)c1ccccc1)NCc1ccccc1,3,1,-9,110,0
Cc1sc2ncnc(N3CCC(C(=O)Nc4ccc(OC(F)F)c(Cl)c4)CC3)c2c1C,15,0,-306,/,5
O=C(COC(=O)CCSc1ccccc1)NCc1ccccc1Cl,1,0,-15,/,0
c1cnc2ccc3c(c2c1)COCO3,2,-1,7,/,16
CCn1ccc(C(=O)NC2C(=O)N3C(C(=O)O)=C(C)CSC23)n1 (stereo not given),1,0,-6,101,-1
CCOc1cc(Cl)c(S(=O)(=O)NCc2cccnc2)cc1Cl,0,-2,-5,100,0
CCc1nc(N)nc(N)c1-c1ccc(NCCN)c([N+](=O)[O-])c1,-47,-2,-8,101,/
COc1cccc(NC(=O)CN(C)C(=O)c2cc3c(s2)CCC(C)C3)c1 (stereo not given),-33,-2,-9,105,-10
O=C(COC(=O)c1ccc(Br)o1)Nc1ccc2[nH]c(=O)[nH]c2c1,39*,2,1,/,-1
CCN(CC)C(=O)Cn1ncc2c1-c1ccccc1OC2,0,-5,10,105,-2
CCN(CC)CC(C)CNC(=O)CN1C(=O)CSc2ccc(S(=O)(=O)N3CCOCC3)cc21 (stereo not given),4,-1,1,103,-2
CC1=NN(c2ccc(C)cc2)C(=O)/C1=C/c1ccc(-c2cc([N+](=O)[O-])ccc2O)o1,80*,7,20,108,25
SMILES,SUMO1 PPI mod,STEP block,Scp-1 inhibitor,DSG3 Ab inh,LMPTP inh
CCOC(=O)c1c(NC(=O)CSc2nnc(-c3c[nH]c4ccccc34)n2CCOC)sc2c1CCCC2,6,-3,17,100,3
COc1ccc(-n2c(C)cc(/C=C3\SC(=S)N(Cc4ccco4)C3=O)c2C)cc1,-4,3,-3,108,3
COc1ccc(N2CCN(C(=O)c3sc4nc(-c5ccc(F)cc5)cn4c3C)CC2)cc1,0,2,-1,27*,0
CC(=O)N1c2ccc(S(=O)(=O)N3CCCC(C(=O)N4CCC(C)CC4)C3)cc2CC1C (stereo not given),-2,0,3,-9.0*,-1
CCC(CC)C(=O)N(c1ccc(F)cc1)C1C=CS(=O)(=O)C1 (stereo not given),-5,-3,-3,83*,-2
CC(C)N1CCN(C(=O)c2ccc(NC(=O)c3ccc(Br)o3)cc2)CC1,9,1,-3,68*,-1
O=C(NCc1cccc2[nH]ccc12)C1CCC(=O)N(CCc2ccccc2)C1 (stereo not given),1,-1,-8,106,0
Nc1nonc1-c1nc2ccccc2n1CC(=O)N/N=C/c1ccc(-c2cccc(C(=O)O)c2)o1,22,14,72*,104,7
CCC1CCCCN1CCCNC(=O)CN1C(=O)COc2ccc(S(=O)(=O)N3CCC(C)CC3)cc21 (stereo not given),40*,-1,1,/,-3
O=C(CCCCCCN1C(=O)c2ccccc2C1=O)NC1CCCCC1,-3,1,-8,-5.7*,1
COc1cccc(/C=N/NC(=O)CCc2n[nH]c(=O)[nH]c2=O)c1O,0,-1,-7,/,-1
COc1cccc(/C=N/NC(=O)c2cc3c(OC)cccc3[nH]2)c1O,51*,1,-11,119,-1
CN(C)c1ccc(N=Nc2ccc(S(N)(=O)=O)cc2)cc1,5,94*,26,102,53*
COc1ccccc1/C=C/C=N/NC(=O)c1cc(-c2ccco2)[nH]n1,22,-1,-1,91,67*
CCOC(=O)c1c(NC(=O)CSc2nc3ccccc3o2)sc(C(C)=O)c1C,-4,0,-16,98,3
CN(CCNC(=O)c1cc2c(=O)n(C)c3ccccc3c2n1C)Cc1ccccc1,5,0,-16,109,0
CCOC(=O)C1=C(C)N=c2s/c(=C/c3ccc(OCC(=O)O)cc3)c(=O)n2C1c1ccc(SC)cc1 (stereo not given),27,85*,/,93,48
COc1cc(/C=C2\SC(=Nc3ccc(Cl)c(C(=O)O)c3)NC2=O)c(Br)c(Br)c1O,-21,27,53*,115,-23
CCOc1cc(/C=C(\C#N)C(=O)Nc2cccc(C(=O)O)c2)ccc1OCc1ccc(Br)cc1,82*,96*,34,105,-2
C/C(=N\NC(=O)c1cc(O)cc(O)c1)c1ccc(NC(=O)Cc2ccccc2)cc1,78*,98*,87*,/,69*
CSc1nc(C2CC2)cc(-c2cccs2)c1C#N,-4,1,-18,8.8*,1
N#CCC(=O)Nc1ccc(C(=O)OCC(=O)c2ccc3c(c2)NC(=O)CO3)cc1,84*,3,11,/,16
CN1\C(=C/C=C/C=C/C=[N+](C)C)C(C)(C)c2ccccc21,-23,-28,-1,66*,18
Nc1nn2cc(-c3ccc(Br)cc3)nc2c2ccccc12,65*,-4,0,90,3

# Screening data from PubChem BioAssay.
